Results as given in ChEMBL document CHEMBL6092224, “The Discovery and Preclinical Profile of ALG-000184, a Prodrug of the Potent Hepatitis B Virus Capsid Assembly Modulator ALG-001075” (J Med Chem, 2024).

What was measured:
[1] = Metabolic stability in human liver microsomes assessed as half life at 1 uM incubated upto 60 mins in presence of NADPH; assay type: ADME, Microsome
Method in brief: (§1)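 Compound at 1 μM incubated at 37 °C with liver microsomes of each species for 0, 15, 30 and 60 min, with and without NADPH; half-life determined.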

[2] = Metabolic stability in mouse liver microsomes assessed as half life at 1 uM incubated upto 60 mins in presence of NADPH; assay type: ADME, Microsome; method in brief: as §1
Hepatitis B virus = assay: Antiviral activity against HBV genotype D infected in human HepG2.117 cells assessed as decrease in HBV DNA production by qPCR analysis; assay type: functional, organism-based
Method in brief: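 HepG2.117 cells (integrated genotype D HBV genome, Tet-off promoter; kept in 1 μg/mL doxycycline) were seeded at 20,000 cells/well and given serial compound dilutions (2% DMSO) for 3 days at 37 °C. Lysates were taken in 0.33% NP40. Intracellular HBV DNA was quantified by qPCR and EC50/EC90 derived. For serum shift, 40% human serum was present during incubation. Mean ± SEM, n=3 (serum) or 13.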

[3] = Metabolic stability in rat liver microsomes assessed as half life at 1 uM incubated upto 60 mins in presence of NADPH; assay type: ADME, Microsome; method in brief: as §1
[4] = Metabolic stability in dog liver microsomes assessed as half life at 1 uM incubated upto 60 mins in presence of NADPH; assay type: ADME, Canis lupus familiaris, Microsome; method in brief: as §1
[5] = Metabolic stability in Cynomolgous monkey liver microsomes assessed as half life at 1 uM incubated upto 60 mins in presence of NADPH; assay type: ADME, Macaca fascicularis, Microsome; conditions: cynomolgus monkey; method in brief: as §1
[6] = Metabolic stability in mouse plasma assessed as half life; assay type: ADME, cell-free
[7] = Metabolic stability in rat plasma assessed as half life; assay type: ADME, cell-free
[8] = Metabolic stability in dog plasma assessed as half life; assay type: ADME, cell-free, Canis lupus familiaris
[9] = Metabolic stability in Cynomolgous monkey plasma assessed as half life; assay type: ADME, cell-free, Macaca fascicularis; conditions: cynomolgus monkey
[10] = Metabolic stability in human plasma assessed as half life; assay type: ADME, cell-free
Cytochrome P450 1A2 = Cytochrome P450 1A2 (Homo sapiens, UniProt P05177); assay: Inhibition of CYP1A2 in human liver microsomes in presence of NADPH; assay type: ADME, Microsome
Method in brief: (§2)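 Pooled human liver microsomes with CYP isoform-specific probe substrates, in 100 mM potassium phosphate pH 7.4, 3 mM MgCl2 and 1 mM NADPH, at 37 °C. Final test ranges were 0.069–50 μM or 0.03–100 μM; IC50 was determined.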

Cytochrome P450 2B6 = target: T1, Cytochrome P450 2B6 (Homo sapiens, UniProt P20813); assay: Inhibition of CYP2B6 in human liver microsomes in presence of NADPH; assay type: ADME, Microsome; method in brief: as §2
T1 sequence (P20813 whole entry): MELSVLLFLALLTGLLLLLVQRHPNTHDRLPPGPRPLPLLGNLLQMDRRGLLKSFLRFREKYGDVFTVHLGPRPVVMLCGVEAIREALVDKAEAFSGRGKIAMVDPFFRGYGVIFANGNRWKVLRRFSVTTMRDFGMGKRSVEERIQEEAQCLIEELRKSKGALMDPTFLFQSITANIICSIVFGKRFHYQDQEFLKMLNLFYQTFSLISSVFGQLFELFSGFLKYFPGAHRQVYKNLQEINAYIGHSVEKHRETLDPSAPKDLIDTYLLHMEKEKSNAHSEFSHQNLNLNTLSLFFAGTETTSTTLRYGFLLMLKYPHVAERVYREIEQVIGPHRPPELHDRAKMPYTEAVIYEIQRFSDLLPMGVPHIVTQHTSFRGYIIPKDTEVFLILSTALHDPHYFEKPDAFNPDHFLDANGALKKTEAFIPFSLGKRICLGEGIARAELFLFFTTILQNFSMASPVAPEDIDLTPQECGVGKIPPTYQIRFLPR

Cytochrome P450 2C8 = Cytochrome P450 2C8 (Homo sapiens, UniProt P10632); assay: Inhibition of CYP2C8 in human liver microsomes in presence of NADPH; assay type: ADME, Microsome; method in brief: as §2
Cytochrome P450 2C9 = Cytochrome P450 2C9 (Homo sapiens, UniProt P11712); assay: Inhibition of CYP2C9 in human liver microsomes in presence of NADPH; assay type: ADME, Microsome; method in brief: as §2
Cytochrome P450 2C19 = Cytochrome P450 2C19 (Homo sapiens, UniProt P33261); assay: Inhibition of CYP2C19 in human liver microsomes in presence of NADPH; assay type: ADME, Microsome; method in brief: as §2
Cytochrome P450 2D6 = Cytochrome P450 2D6 (Homo sapiens, UniProt P10635); assay: Inhibition of CYP2D6 in human liver microsomes in presence of NADPH; assay type: ADME, Microsome; method in brief: as §2
Cytochrome P450 3A4 = Cytochrome P450 3A4 (Homo sapiens, UniProt P08684); assay: Inhibition of CYP3A4 in human liver microsomes in presence of NADPH; assay type: ADME, Microsome
Method in brief: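 Pooled human liver microsomes in 100 mM potassium phosphate pH 7.4, 3 mM MgCl2, 1 mM NADPH, 37 °C, with CYP3A4-specific probe substrate; test compound over 0.069–50 μM or 0.03–100 μM final, IC50 derived.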

UGT1A1 = UGT1A1 (Homo sapiens, UniProt P22309); assay: Inhibition of recombinant human UGT1A1 at 10 uM in presence of UDPGA relative to control
Method in brief: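 Recombinant human UGT1A1 at 0.05 mg/mL with 5 mM UDPGA cofactor, 10 min incubation; test compound at single 10 μM concentration.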

[11] = target: Solute carrier organic anion transporter family member 1B1 (Homo sapiens, UniProt Q9Y6L6); assay: Inhibition of OATP1B1 (unknown origin) transfected in HEK293 cells; assay type: cell-based
Method in brief: (§3)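 HEK-293 cells transfected with the uptake transporter; uptake of known probe substrates measured with test compound at eight concentrations (0.0229–50.0 μM or 0.0457–100 μM); inhibition at each concentration used to calculate IC50.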

[12] = target: Solute carrier organic anion transporter family member 1B3 (Homo sapiens, UniProt Q9NPD5); assay: Inhibition of OATP1B3 (unknown origin) transfected in HEK293 cells; assay type: cell-based; method in brief: as §3
[13] = Mutagenicity in Salmonella typhimurium TA98 by Ames test; assay type: toxicity; conditions: salmonella enterica subsp. enterica serovar typhimurium
[14] = Mutagenicity in Salmonella typhimurium TA100 by Ames test; assay type: toxicity; conditions: salmonella enterica subsp. enterica serovar typhimurium
[15] = Mutagenicity in Salmonella typhimurium TA1535 by Ames test; assay type: toxicity; conditions: salmonella enterica subsp. enterica serovar typhimurium
[16] = Mutagenicity in Salmonella typhimurium TA97a by Ames test; assay type: toxicity; conditions: salmonella enterica subsp. enterica serovar typhimurium
[17] = Mutagenicity in Salmonella […] by Ames test; assay type: toxicity; conditions: salmonella enterica subsp. enterica serovar typhimurium
[18] = Genotoxicity in human TK6 cells measured for 4 to 27 hrs by micronucleus test; assay type: toxicity, cell-based; conditions: time 4-27 hrs
[19] = target: Voltage-gated inwardly rectifying potassium channel KCNH2 (Homo sapiens, UniProt Q12809); assay: Inhibition of hERG expressed in mammalian cells at 10 uM by automated patch-clamp method; assay type: toxicity, cell-based
Method in brief: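 Currents of hERG, Nav1.5 or Cav1.2 channels expressed in mammalian cells recorded by automated patch clamp (QPatch 48) at room temperature.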

[20] = Tmax in C57BL/6J mouse at 5 mg/kg, po by LC-MS/MS analysis; assay type: ADME, organism-based; conditions: in vivo
Method in brief: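 Fasted males (C57BL6 mice, Sprague−Dawley rats, beagle dogs, cynomolgus monkeys) given a single oral solution dose of 5 mg/kg in 80% PEG 400 in water. Plasma sampled over time, analysed by LC-MS/MS. Noncompartmental analysis used nominal doses and nominal sampling times.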

Cytochrome P450 2C9, sequence (P11712 whole entry): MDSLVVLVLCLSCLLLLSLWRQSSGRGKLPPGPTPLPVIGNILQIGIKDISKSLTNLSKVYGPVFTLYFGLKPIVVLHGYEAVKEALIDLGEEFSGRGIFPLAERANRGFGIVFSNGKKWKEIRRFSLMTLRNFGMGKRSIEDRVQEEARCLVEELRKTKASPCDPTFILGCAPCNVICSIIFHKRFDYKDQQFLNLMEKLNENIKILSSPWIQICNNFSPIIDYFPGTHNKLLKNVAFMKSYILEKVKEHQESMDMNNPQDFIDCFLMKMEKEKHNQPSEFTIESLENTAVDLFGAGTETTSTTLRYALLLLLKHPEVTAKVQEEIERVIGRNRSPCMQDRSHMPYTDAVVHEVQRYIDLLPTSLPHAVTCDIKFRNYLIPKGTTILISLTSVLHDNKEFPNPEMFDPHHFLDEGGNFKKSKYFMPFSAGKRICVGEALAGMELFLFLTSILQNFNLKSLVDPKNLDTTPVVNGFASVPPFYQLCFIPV
Solute carrier organic anion transporter family member 1B1, sequence (Q9Y6L6 whole entry): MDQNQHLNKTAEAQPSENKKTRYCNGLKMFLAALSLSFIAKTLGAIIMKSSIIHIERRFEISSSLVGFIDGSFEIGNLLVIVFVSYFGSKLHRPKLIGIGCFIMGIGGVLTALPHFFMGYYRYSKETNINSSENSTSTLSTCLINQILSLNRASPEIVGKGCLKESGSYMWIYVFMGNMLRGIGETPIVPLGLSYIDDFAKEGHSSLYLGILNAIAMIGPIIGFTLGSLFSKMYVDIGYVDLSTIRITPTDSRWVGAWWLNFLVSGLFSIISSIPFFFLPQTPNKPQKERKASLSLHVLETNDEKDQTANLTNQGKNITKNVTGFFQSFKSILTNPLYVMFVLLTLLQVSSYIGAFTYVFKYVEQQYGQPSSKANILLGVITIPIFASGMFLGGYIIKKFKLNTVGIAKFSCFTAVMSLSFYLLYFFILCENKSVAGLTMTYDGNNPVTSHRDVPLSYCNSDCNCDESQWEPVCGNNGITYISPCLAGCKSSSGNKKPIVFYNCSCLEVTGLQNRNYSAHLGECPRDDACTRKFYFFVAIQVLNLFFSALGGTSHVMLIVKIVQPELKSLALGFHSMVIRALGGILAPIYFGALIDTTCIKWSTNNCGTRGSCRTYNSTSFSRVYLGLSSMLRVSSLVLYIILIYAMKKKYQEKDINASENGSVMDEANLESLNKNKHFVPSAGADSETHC
Cytochrome P450 2C8, sequence (P10632 whole entry): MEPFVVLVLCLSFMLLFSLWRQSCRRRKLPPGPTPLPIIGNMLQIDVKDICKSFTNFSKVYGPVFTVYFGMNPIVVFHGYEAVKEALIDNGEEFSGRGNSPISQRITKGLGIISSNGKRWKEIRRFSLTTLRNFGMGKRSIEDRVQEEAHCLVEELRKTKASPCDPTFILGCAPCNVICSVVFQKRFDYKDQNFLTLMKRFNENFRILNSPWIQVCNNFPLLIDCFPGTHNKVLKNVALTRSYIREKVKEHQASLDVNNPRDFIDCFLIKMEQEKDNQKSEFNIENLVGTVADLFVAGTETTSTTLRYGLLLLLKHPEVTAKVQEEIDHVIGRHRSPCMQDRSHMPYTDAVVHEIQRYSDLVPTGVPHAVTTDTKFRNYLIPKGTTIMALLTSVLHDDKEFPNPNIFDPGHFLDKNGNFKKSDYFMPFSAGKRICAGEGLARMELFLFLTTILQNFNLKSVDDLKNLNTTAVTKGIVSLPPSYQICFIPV
Cytochrome P450 3A4, sequence (P08684 whole entry): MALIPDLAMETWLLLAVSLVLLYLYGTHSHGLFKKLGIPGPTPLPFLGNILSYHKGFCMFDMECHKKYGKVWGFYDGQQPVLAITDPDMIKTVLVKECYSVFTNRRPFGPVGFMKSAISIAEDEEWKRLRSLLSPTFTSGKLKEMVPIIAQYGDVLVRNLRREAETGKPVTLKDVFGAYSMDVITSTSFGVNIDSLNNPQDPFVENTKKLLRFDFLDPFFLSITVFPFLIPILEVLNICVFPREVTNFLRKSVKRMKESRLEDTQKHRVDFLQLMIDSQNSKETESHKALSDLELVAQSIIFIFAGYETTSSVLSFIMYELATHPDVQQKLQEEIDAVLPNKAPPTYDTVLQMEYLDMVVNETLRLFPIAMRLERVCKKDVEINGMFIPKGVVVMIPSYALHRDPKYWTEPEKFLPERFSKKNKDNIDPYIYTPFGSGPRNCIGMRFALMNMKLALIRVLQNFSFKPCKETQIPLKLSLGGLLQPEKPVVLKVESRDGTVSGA
Cytochrome P450 2C19, sequence (P33261 whole entry): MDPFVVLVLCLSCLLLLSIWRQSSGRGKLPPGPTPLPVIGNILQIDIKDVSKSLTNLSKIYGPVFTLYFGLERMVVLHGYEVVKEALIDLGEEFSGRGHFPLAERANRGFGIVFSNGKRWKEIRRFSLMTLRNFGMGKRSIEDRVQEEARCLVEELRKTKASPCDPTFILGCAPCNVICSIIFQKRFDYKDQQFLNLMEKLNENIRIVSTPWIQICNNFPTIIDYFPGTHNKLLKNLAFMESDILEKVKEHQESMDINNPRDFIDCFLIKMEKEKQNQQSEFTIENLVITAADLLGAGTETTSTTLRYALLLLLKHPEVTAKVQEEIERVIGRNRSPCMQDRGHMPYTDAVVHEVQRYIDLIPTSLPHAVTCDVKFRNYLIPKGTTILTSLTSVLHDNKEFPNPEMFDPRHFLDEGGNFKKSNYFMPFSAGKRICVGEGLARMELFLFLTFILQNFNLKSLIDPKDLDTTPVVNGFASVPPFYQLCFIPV
UGT1A1, sequence (P22309 whole entry): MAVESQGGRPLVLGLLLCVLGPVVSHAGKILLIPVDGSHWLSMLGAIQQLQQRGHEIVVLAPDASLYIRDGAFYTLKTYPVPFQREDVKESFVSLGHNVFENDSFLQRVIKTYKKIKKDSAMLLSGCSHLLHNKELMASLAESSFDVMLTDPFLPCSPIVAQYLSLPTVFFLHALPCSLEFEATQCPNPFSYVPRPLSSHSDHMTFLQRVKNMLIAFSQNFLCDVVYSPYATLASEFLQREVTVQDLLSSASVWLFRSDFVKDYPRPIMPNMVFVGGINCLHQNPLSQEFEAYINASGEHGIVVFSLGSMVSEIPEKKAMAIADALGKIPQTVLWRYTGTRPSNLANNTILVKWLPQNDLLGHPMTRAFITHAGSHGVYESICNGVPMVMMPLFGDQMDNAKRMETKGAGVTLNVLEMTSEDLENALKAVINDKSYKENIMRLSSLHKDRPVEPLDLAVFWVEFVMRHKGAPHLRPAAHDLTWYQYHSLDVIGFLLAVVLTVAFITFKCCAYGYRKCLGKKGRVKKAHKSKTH
Cytochrome P450 1A2, sequence (P05177 whole entry, canonical isoform): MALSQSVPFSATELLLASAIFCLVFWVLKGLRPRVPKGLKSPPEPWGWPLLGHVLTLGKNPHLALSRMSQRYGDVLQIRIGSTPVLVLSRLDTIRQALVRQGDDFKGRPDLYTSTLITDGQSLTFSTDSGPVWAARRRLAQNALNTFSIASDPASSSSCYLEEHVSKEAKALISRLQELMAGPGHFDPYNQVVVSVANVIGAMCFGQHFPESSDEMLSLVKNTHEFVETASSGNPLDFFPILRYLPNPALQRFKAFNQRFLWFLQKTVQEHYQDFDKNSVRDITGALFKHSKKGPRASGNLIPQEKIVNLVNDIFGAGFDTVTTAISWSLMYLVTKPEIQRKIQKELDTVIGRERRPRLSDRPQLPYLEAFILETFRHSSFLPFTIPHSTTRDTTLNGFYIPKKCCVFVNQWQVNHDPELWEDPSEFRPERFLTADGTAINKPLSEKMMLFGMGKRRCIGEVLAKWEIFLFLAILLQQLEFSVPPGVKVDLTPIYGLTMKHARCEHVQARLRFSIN
Voltage-gated inwardly rectifying potassium channel KCNH2, sequence (Q12809 whole entry): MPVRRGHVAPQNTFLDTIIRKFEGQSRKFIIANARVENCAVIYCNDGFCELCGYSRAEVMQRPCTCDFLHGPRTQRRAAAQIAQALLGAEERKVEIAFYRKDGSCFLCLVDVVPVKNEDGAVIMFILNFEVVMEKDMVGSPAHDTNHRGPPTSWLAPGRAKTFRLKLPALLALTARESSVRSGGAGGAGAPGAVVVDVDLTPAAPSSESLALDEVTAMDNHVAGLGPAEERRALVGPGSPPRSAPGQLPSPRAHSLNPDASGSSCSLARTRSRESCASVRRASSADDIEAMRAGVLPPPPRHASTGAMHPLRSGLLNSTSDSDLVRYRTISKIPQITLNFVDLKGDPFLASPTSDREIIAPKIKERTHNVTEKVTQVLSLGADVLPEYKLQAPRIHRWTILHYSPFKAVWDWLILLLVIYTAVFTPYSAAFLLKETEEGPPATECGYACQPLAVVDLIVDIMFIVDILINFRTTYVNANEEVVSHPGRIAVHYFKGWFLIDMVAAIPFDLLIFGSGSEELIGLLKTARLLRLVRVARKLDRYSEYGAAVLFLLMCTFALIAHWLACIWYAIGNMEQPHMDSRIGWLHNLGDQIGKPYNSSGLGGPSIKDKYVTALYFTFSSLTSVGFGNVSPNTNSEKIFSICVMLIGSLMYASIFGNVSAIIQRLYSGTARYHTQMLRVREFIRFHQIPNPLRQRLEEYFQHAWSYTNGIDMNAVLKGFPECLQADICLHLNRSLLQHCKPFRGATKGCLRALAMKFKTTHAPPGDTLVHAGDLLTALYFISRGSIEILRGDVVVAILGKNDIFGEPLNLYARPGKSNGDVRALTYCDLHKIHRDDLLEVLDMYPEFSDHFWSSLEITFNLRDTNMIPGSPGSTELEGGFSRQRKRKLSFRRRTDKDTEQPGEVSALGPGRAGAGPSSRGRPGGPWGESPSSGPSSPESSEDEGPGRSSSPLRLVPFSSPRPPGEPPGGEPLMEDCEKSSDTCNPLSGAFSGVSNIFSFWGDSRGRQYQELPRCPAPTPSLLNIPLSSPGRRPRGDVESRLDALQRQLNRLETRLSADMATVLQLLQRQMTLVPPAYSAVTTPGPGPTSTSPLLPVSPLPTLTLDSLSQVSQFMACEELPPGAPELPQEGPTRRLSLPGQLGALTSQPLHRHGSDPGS

Row | SMILES | half-life at 1 µM [1] [h] | half-life at 1 µM [2] [h] | EC50 (Hepatitis B virus) [µM] | half-life at 1 µM [3] [h] | half-life at 1 µM [4] [h] | half-life at 1 µM [5] [h] | half-life [6] [h] | half-life [7] [h] | half-life [8] [h] | half-life [9] [h] | half-life [10] [h] | IC50 (Cytochrome P450 1A2) [µM] | IC50 (Cytochrome P450 2B6) [µM] | IC50 (Cytochrome P450 2C8) [µM] | IC50 (Cytochrome P450 2C9) [µM] | IC50 (Cytochrome P450 2C19) [µM] | IC50 (Cytochrome P450 2D6) [µM] | IC50 (Cytochrome P450 3A4) [µM] | inhibition at 10 µM (UGT1A1) [%] | IC50 [11] [µM] | also measured
1 | C#CC1(N(COP(=O)([O-])[O-])C(=O)C(=O)c2c(C)c(C(=O)Nc3ccc(F)c(C#N)c3)n(C)c2C)COC1.[Na+].[Na+] | > 1 | > 1 | 0.00145 | > 1 | > 1 | > 1 | > 4 | > 4 | > 4 | > 4 | > 4 | > 100 | > 100 | > 100 | > 100 | > 100 | > 100 | > 100 | 11.2 | ~50 | IC50 [12]: ~50 µM; Activity [13]: Non-toxic; Activity [14]: Non-toxic; Activity [15]: Non-toxic; Activity [16]: Non-toxic; Activity [17]: Non-toxic; Activity [18]: Non-toxic; IC50 [19]: > 300 µM
2 | C#CC1(NC(=O)C(=O)c2c(C)c(C(=O)Nc3ccc(F)c(C#N)c3)n(C)c2C)COC1 | > 1 | > 1 | 0.00063 | > 1 | > 1 | > 1 | > 4 | > 4 | > 4 | > 4 | > 4 | > 50 | > 50 | 48.6 | > 50 | > 50 | > 50 | > 50 | 7.3 | > 11.8 | EC90 (Hepatitis B virus): 0.00317 µM; Tmax [20]: 1 h; IC50 [12]: > 11.8 µM; Activity [13]: Non-toxic; Activity [14]: Non-toxic; Activity [15]: Non-toxic; Activity [16]: Non-toxic; Activity [17]: Non-toxic; Activity [18]: Non-toxic; IC50 [19]: > 10 µM
